Laboratory results taken from ChEMBL document CHEMBL4689842, “EUbOPEN Chemogenomics Library wave 1” (2021).

Test system: U2OS
Experiment: Multiplex assay against U2OS
Assay type: toxicity, cell-based
Settings: human
How it was run: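 Live cells were stained at seeding with Hoechst33342, BioTracker Green Microtubule Cytoskeleton Dye, MitoTracker Red and Annexin V Alexa Fluor 680, then imaged on a CQ1 microscope at 37°C and 5% CO2 after compound addition. CellPathfinder machine-learning gating split cells into Hoechst high-intensity objects or normal cells. Normal cells were split into healthy, pyknosed or fragmented nuclei, and pyknosed cells into mitotic or apoptotic. Tubulin, mitochondrial-mass and membrane-permeability phenotypes are per cents of healthy-nucleus cells.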

[1] = 12 h, 1 µM, compound concentration 1 uM, replicate 1
[2] = 12 h, 1 µM, compound concentration 1 uM, replicate 2
[3] = 12 h, 10 µM, compound concentration 10 uM, replicate 1
[4] = 12 h, 10 µM, compound concentration 10 uM, replicate 2
[5] = 24 h, 1 µM, compound concentration 1 uM, replicate 1
[6] = 24 h, 1 µM, compound concentration 1 uM, replicate 2
[7] = 24 h, 10 µM, compound concentration 10 uM, replicate 1
[8] = 24 h, 10 µM, compound concentration 10 uM, replicate 2
[9] = 48 h, 1 µM, compound concentration 1 uM, replicate 1
[10] = 48 h, 1 µM, compound concentration 1 uM, replicate 2
[11] = 48 h, 10 µM, compound concentration 10 uM, replicate 1
[12] = 48 h, 10 µM, compound concentration 10 uM, replicate 2

CN1CCC(=C2c3ccccc3CC(=O)c3sccc32)CC1.O=C(O)/C=C/C(=O)O [KETOTIFEN FUMARATE]
Population Apoptotic (%) [1]: 63%
Population Fragmented Nuclei (%) [1]: 10%
Population Healthy Nuclei (%) [1]: 75%
Population Hoechst High Intensity Objects (%) [1]: 5%
Population Membrane Permeable-Phenotype (%) [1]: 15%
Population Mitochondria Different-Phenotype (%) [1]: 19%
Population Mitotic Cells (%) [1]: 36%
Population Normal (%) [1]: 94%
Population Pyknosed Nuclei (%) [1]: 13%
Population Tubulin-Different-Phenotype (%) [1]: 19%
Total Cell Count [1]: 178
Population Apoptotic (%) [2]: 75%
Population Fragmented Nuclei (%) [2]: 6%
Population Healthy Nuclei (%) [2]: 87%
Population Membrane Permeable-Phenotype (%) [2]: 10%
Population Mitochondria Different-Phenotype (%) [2]: 12%
Population Mitotic Cells (%) [2]: 25%
Population Pyknosed Nuclei (%) [2]: 6%
Population Tubulin-Different-Phenotype (%) [2]: 9%
Total Cell Count [2]: 56
Population Apoptotic (%) [3]: 52%
Population Fragmented Nuclei (%) [3]: 15%
Population Healthy Nuclei (%) [3]: 62%
Population Hoechst High Intensity Objects (%) [3]: 5%
Population Membrane Permeable-Phenotype (%) [3]: 15%
Population Mitochondria Different-Phenotype (%) [3]: 90%
Population Mitotic Cells (%) [3]: 48%
Population Normal (%) [3]: 94%
Population Pyknosed Nuclei (%) [3]: 21%
Population Tubulin-Different-Phenotype (%) [3]: 97%
Total Cell Count [3]: 167
Population Apoptotic (%) [4]: 33%
Population Fragmented Nuclei (%) [4]: 2%
Population Healthy Nuclei (%) [4]: 75%
Population Hoechst High Intensity Objects (%) [4]: 1%
Population Mitotic Cells (%) [4]: 66%
Population Normal (%) [4]: 98%
Population Pyknosed Nuclei (%) [4]: 22%
Population Tubulin-Different-Phenotype (%) [4]: 95%
Total Cell Count [4]: 67
Population Apoptotic (%) [5]: 48%
Population Healthy Nuclei (%) [5]: 77%
Population Hoechst High Intensity Objects (%) [5]: 5%
Population Membrane Permeable-Phenotype (%) [5]: 8%
Population Mitochondria Different-Phenotype (%) [5]: 16%
Population Mitotic Cells (%) [5]: 52%
Population Normal (%) [5]: 94%
Population Pyknosed Nuclei (%) [5]: 14%
Population Tubulin-Different-Phenotype (%) [5]: 11%
Total Cell Count [5]: 180
Population Apoptotic (%) [6]: 100%
Population Fragmented Nuclei (%) [6]: 8%
Population Healthy Nuclei (%) [6]: 86%
Population Hoechst High Intensity Objects (%) [6]: 7%
Population Membrane Permeable-Phenotype (%) [6]: 9%
Population Mitochondria Different-Phenotype (%) [6]: 10%
Population Mitotic Cells (%) [6]: 0%
Population Normal (%) [6]: 92%
Population Pyknosed Nuclei (%) [6]: 5%
Population Tubulin-Different-Phenotype (%) [6]: 4%
Total Cell Count [6]: 64
Population Apoptotic (%) [7]: 62%
Population Fragmented Nuclei (%) [7]: 14%
Population Healthy Nuclei (%) [7]: 59%
Population Hoechst High Intensity Objects (%) [7]: 6%
Population Membrane Permeable-Phenotype (%) [7]: 5%
Population Mitochondria Different-Phenotype (%) [7]: 96%
Population Mitotic Cells (%) [7]: 37%
Population Normal (%) [7]: 93%
Population Pyknosed Nuclei (%) [7]: 25%
Population Tubulin-Different-Phenotype (%) [7]: 85%
Total Cell Count [7]: 186
Population Apoptotic (%) [8]: 59%
Population Fragmented Nuclei (%) [8]: 6%
Population Healthy Nuclei (%) [8]: 66%
Population Hoechst High Intensity Objects (%) [8]: 2%
Population Membrane Permeable-Phenotype (%) [8]: 22%
Population Mitochondria Different-Phenotype (%) [8]: 98%
Population Mitotic Cells (%) [8]: 40%
Population Normal (%) [8]: 97%
Population Pyknosed Nuclei (%) [8]: 27%
Population Tubulin-Different-Phenotype (%) [8]: 88%
Total Cell Count [8]: 80
Population Apoptotic (%) [9]: 40%
Population Fragmented Nuclei (%) [9]: 4%
Population Healthy Nuclei (%) [9]: 86%
Population Hoechst High Intensity Objects (%) [9]: 4%
Population Membrane Permeable-Phenotype (%) [9]: 5%
Population Mitochondria Different-Phenotype (%) [9]: 13%
Population Mitotic Cells (%) [9]: 59%
Population Normal (%) [9]: 95%
Population Pyknosed Nuclei (%) [9]: 8%
Population Tubulin-Different-Phenotype (%) [9]: 11%
Total Cell Count [9]: 182
Population Apoptotic (%) [10]: 28%
Population Fragmented Nuclei (%) [10]: 8%
Population Healthy Nuclei (%) [10]: 80%
Population Hoechst High Intensity Objects (%) [10]: 2%
Population Membrane Permeable-Phenotype (%) [10]: 4%
Population Mitochondria Different-Phenotype (%) [10]: 9%
Population Mitotic Cells (%) [10]: 71%
Population Normal (%) [10]: 97%
Population Pyknosed Nuclei (%) [10]: 11%
Population Tubulin-Different-Phenotype (%) [10]: 7%
Total Cell Count [10]: 63
Population Apoptotic (%) [11]: 66%
Population Fragmented Nuclei (%) [11]: 12%
Population Healthy Nuclei (%) [11]: 60%
Population Membrane Permeable-Phenotype (%) [11]: 9%
Population Mitochondria Different-Phenotype (%) [11]: 70%
Population Mitotic Cells (%) [11]: 33%
Population Pyknosed Nuclei (%) [11]: 27%
Population Tubulin-Different-Phenotype (%) [11]: 72%
Total Cell Count [11]: 263
Population Apoptotic (%) [12]: 57%
Population Fragmented Nuclei (%) [12]: 7%
Population Healthy Nuclei (%) [12]: 63%
Population Hoechst High Intensity Objects (%) [12]: 7%
Population Membrane Permeable-Phenotype (%) [12]: 16%
Population Mitochondria Different-Phenotype (%) [12]: 75%
Population Mitotic Cells (%) [12]: 42%
Population Normal (%) [12]: 92%
Population Pyknosed Nuclei (%) [12]: 29%
Population Tubulin-Different-Phenotype (%) [12]: 78%
Total Cell Count [12]: 130

Cl.Oc1ccc2c3c1O[C@H]1c4[nH]c5c(c4C[C@@]4(O)[C@@H](C2)N(CC2CC2)CC[C@]314)C[C@@]1(O)[C@H]2Cc3ccc(O)c4c3[C@@]1(CCN2CC1CC1)[C@H]5O4
Population Apoptotic (%) [1]: 38%
Population Fragmented Nuclei (%) [1]: 9%
Population Healthy Nuclei (%) [1]: 79%
Population Hoechst High Intensity Objects (%) [1]: 6%
Population Membrane Permeable-Phenotype (%) [1]: 9%
Population Mitochondria Different-Phenotype (%) [1]: 15%
Population Mitotic Cells (%) [1]: 61%
Population Normal (%) [1]: 93%
Population Tubulin-Different-Phenotype (%) [1]: 14%
Total Cell Count [1]: 105
Population Apoptotic (%) [2]: 42%
Population Fragmented Nuclei (%) [2]: 3%
Population Healthy Nuclei (%) [2]: 86%
Population Hoechst High Intensity Objects (%) [2]: 9%
Population Membrane Permeable-Phenotype (%) [2]: 10%
Population Mitochondria Different-Phenotype (%) [2]: 19%
Population Mitotic Cells (%) [2]: 57%
Population Normal (%) [2]: 90%
Population Pyknosed Nuclei (%) [2]: 10%
Population Tubulin-Different-Phenotype (%) [2]: 17%
Total Cell Count [2]: 97
Population Apoptotic (%) [3]: 57%
Population Fragmented Nuclei (%) [3]: 14%
Population Healthy Nuclei (%) [3]: 73%
Population Hoechst High Intensity Objects (%) [3]: 6%
Population Membrane Permeable-Phenotype (%) [3]: 6%
Population Mitochondria Different-Phenotype (%) [3]: 10%
Population Mitotic Cells (%) [3]: 42%
Population Normal (%) [3]: 93%
Population Pyknosed Nuclei (%) [3]: 12%
Population Tubulin-Different-Phenotype (%) [3]: 3%
Total Cell Count [3]: 183
Population Apoptotic (%) [4]: 93%
Population Fragmented Nuclei (%) [4]: 12%
Population Healthy Nuclei (%) [4]: 48%
Population Hoechst High Intensity Objects (%) [4]: 7%
Population Membrane Permeable-Phenotype (%) [4]: 52%
Population Mitochondria Different-Phenotype (%) [4]: 26%
Population Mitotic Cells (%) [4]: 6%
Population Normal (%) [4]: 92%
Population Pyknosed Nuclei (%) [4]: 38%
Population Tubulin-Different-Phenotype (%) [4]: 89%
Total Cell Count [4]: 73
Population Apoptotic (%) [5]: 30%
Population Fragmented Nuclei (%) [5]: 7%
Population Healthy Nuclei (%) [5]: 80%
Population Hoechst High Intensity Objects (%) [5]: 3%
Population Membrane Permeable-Phenotype (%) [5]: 6%
Population Mitochondria Different-Phenotype (%) [5]: 12%
Population Mitotic Cells (%) [5]: 69%
Population Normal (%) [5]: 96%
Population Pyknosed Nuclei (%) [5]: 11%
Population Tubulin-Different-Phenotype (%) [5]: 9%
Total Cell Count [5]: 113
Population Apoptotic (%) [6]: 25%
Population Fragmented Nuclei (%) [6]: 3%
Population Healthy Nuclei (%) [6]: 91%
Population Hoechst High Intensity Objects (%) [6]: 4%
Population Membrane Permeable-Phenotype (%) [6]: 10%
Population Mitochondria Different-Phenotype (%) [6]: 13%
Population Mitotic Cells (%) [6]: 75%
Population Normal (%) [6]: 95%
Population Pyknosed Nuclei (%) [6]: 4%
Population Tubulin-Different-Phenotype (%) [6]: 18%
Total Cell Count [6]: 94
Population Apoptotic (%) [7]: 55%
Population Fragmented Nuclei (%) [7]: 9%
Population Healthy Nuclei (%) [7]: 80%
Population Hoechst High Intensity Objects (%) [7]: 3%
Population Membrane Permeable-Phenotype (%) [7]: 3%
Population Mitochondria Different-Phenotype (%) [7]: 8%
Population Mitotic Cells (%) [7]: 45%
Population Normal (%) [7]: 96%
Population Pyknosed Nuclei (%) [7]: 10%
Population Tubulin-Different-Phenotype (%) [7]: 5%
Total Cell Count [7]: 231
Population Apoptotic (%) [8]: 76%
Population Fragmented Nuclei (%) [8]: 13%
Population Healthy Nuclei (%) [8]: 58%
Population Hoechst High Intensity Objects (%) [8]: 13%
Population Membrane Permeable-Phenotype (%) [8]: 48%
Population Mitochondria Different-Phenotype (%) [8]: 33%
Population Mitotic Cells (%) [8]: 23%
Population Normal (%) [8]: 86%
Population Pyknosed Nuclei (%) [8]: 28%
Population Tubulin-Different-Phenotype (%) [8]: 77%
Total Cell Count [8]: 91
Population Apoptotic (%) [9]: 22%
Population Fragmented Nuclei (%) [9]: 4%
Population Hoechst High Intensity Objects (%) [9]: 3%
Population Membrane Permeable-Phenotype (%) [9]: 2%
Population Mitochondria Different-Phenotype (%) [9]: 11%
Population Mitotic Cells (%) [9]: 77%
Population Normal (%) [9]: 96%
Population Pyknosed Nuclei (%) [9]: 8%
Population Tubulin-Different-Phenotype (%) [9]: 11%
Total Cell Count [9]: 107
Population Apoptotic (%) [10]: 14%
Population Fragmented Nuclei (%) [10]: 6%
Population Healthy Nuclei (%) [10]: 87%
Population Hoechst High Intensity Objects (%) [10]: 4%
Population Membrane Permeable-Phenotype (%) [10]: 9%
Population Mitochondria Different-Phenotype (%) [10]: 16%
Population Mitotic Cells (%) [10]: 85%
Population Normal (%) [10]: 95%
Population Pyknosed Nuclei (%) [10]: 5%
Population Tubulin-Different-Phenotype (%) [10]: 14%
Total Cell Count [10]: 96
Population Apoptotic (%) [11]: 47%
Population Fragmented Nuclei (%) [11]: 4%
Population Healthy Nuclei (%) [11]: 89%
Population Hoechst High Intensity Objects (%) [11]: 3%
Population Membrane Permeable-Phenotype (%) [11]: 1%
Population Mitochondria Different-Phenotype (%) [11]: 9%
Population Mitotic Cells (%) [11]: 52%
Population Normal (%) [11]: 96%
Population Pyknosed Nuclei (%) [11]: 6%
Population Tubulin-Different-Phenotype (%) [11]: 4%
Total Cell Count [11]: 365
Population Apoptotic (%) [12]: 60%
Population Fragmented Nuclei (%) [12]: 11%
Population Healthy Nuclei (%) [12]: 73%
Population Hoechst High Intensity Objects (%) [12]: 8%
Population Membrane Permeable-Phenotype (%) [12]: 30%
Population Mitochondria Different-Phenotype (%) [12]: 34%
Population Mitotic Cells (%) [12]: 40%
Population Normal (%) [12]: 91%
Population Pyknosed Nuclei (%) [12]: 15%
Population Tubulin-Different-Phenotype (%) [12]: 84%
Total Cell Count [12]: 129
